# This is one part of a sample in which hits are shown more often than they occur.
# Insulin prom act = TRM-6 insulin promoter activation | TRM-6 cells, insulin promoter eGFP reporter, imaging; plate-scaled: unstimulated 0, stimulated control 100 | activation, % at 2 µM | 0.81% of 130,000 active | AID 1296;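 active = activation at 2 µM above a set limit, confirmed on inspection of the cell images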;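 also: share of cells whose green reporter signal exceeds an intensity cutoff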
#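 Test system: human fetal islet-derived TRM-6 cells with tamoxifen-inducible insulin promoter–eGFP reporter. Compound dosing: 2 µM final, single concentration. Incubation: tamoxifen pre-incubation 15 h overnight, then compound exposure 48 h at 37 °C. Signal: fixed-cell fluorescence microscopy, eGFP plus Hoechst.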
# Active calls of the source: *.
SMILES,Insulin prom act
CCc1nnc(NC(=O)CSc2ccc(-c3ccccc3OC)nn2)s1,-9.1
COC(=O)c1ccc(NS(=O)(=O)c2ccc(SC)cc2)cc1,730.0*
C=C(C)c1cccc(C(C)(C)NC(=O)N2CCN(c3ccccc3OC)CC2)c1,-7.7
CC(C)CC1(C(=O)NCc2cc(F)cc(C(F)(F)F)c2)C=CCN1C(=O)c1ccccc1 (configuration not stated),152.4
O=C(O)C1CCCN(C(=O)NCc2ccccc2)C1 (configuration not stated),5.3
CCCCC(=O)OCC(=O)Nc1ccc(SC(F)F)cc1,-5.9
O=C(O)c1cn(-c2ccccc2)c(=O)c2ccccc12,-70.0
COc1ccc(N2C(=O)CC(Sc3nc(C)c4c(n3)CCCC4)C2=O)cc1 (configuration not stated),-6.1
CC(=O)Oc1ccc2oc(=O)c3c(c2c1)CCCN3C(=O)CN1CCOCC1,-6.7
CCOC(=O)c1ccc(CNCc2ccc(Br)cc2)cc1,0.0
CCc1nnc(NC(=O)CN2CCN(c3nc(-c4ccccc4)cs3)CC2)s1,7.1
CCN(CC)C(=O)CSc1nnc(-c2ccco2)o1,500.0*
CSC1=NC2C(N1)N(C)C(=O)N2C (configuration not stated),0.0
CN(C)c1ccc(/C=C/c2cc[n+](C)cc2)cc1,174.0*
COc1ccccc1NC(=O)CSc1nc2ccccc2cc1Cc1ccccc1,3.3
CCOc1ccccc1NC(=O)C1CCN(C(=O)NCc2ccccc2)CC1,-6.7
Cc1c(C(=O)OCC(=O)NCc2ccc3c(c2)OCO3)cccc1[N+](=O)[O-],-6.7
C/C(=N\NC(=O)CSCc1ccc([N+](=O)[O-])cc1)c1ccccc1O,-7.9
CCOc1ccc(C2OC34CCCCC3C(C#N)(C#N)C2(C#N)C(=N)O4)cc1OC (configuration not stated),-5.6
Cc1ccc(N2C(=O)CN(Cc3sccc3C)C2=S)cc1C,-3.2
COc1cc(/C=N/NC(=O)c2ccoc2C)cc(OC)c1OC,3.3
CC(=O)c1ccc(OCCCC(=O)NC2CCCc3ccccc32)cc1 (configuration not stated),8.8
COc1ccc(C2CC(c3ccc(Br)cc3)=NN2C(=O)c2cccnc2)cc1 (configuration not stated),0.0
CN(C)c1ccc(C(=S)N2CCOCC2)cc1,150.0*
CC(NC(=O)Cc1c(F)cccc1Cl)C1CCCO1 (configuration not stated),-3.3
SMILES,Insulin prom act
CCc1nnc(NC(=O)C2COc3ccccc3O2)s1 (configuration not stated),-5.4
CCn1c2ccccc2c2cc(NC(=O)COc3ccccc3)ccc21,6.7
COc1ccccc1CNC(=O)c1nn(-c2ccc(C)cc2)c(=O)c2c1c1ccccc1n2C,5.4
O=C(Nc1ccnc(-c2ccncc2)n1)c1ccc(F)cc1,340.0*
CCCCN1C(=O)C2(NNc3ccccc3O2)c2ccccc21 (configuration not stated),170.0*
OCCN(Cc1ccccc1)CC1CCCCC1,-77.3
CC(C)c1nnc(NC(=O)Cc2ccccc2[N+](=O)[O-])s1,0.0
CC[n+]1c(/C=C/Nc2ccccc2)oc2ccc(OC)cc21,455.6*
CCc1ccc(C(C(=O)NC(C)(C)CC)N(Cc2ccco2)C(=O)Cn2nnc3ccccc32)cc1 (configuration not stated),359.5
O=C(c1ccc(COc2ccccc2Br)o1)N1CCN(c2ccccn2)CC1,2.9
COc1cc2c(cc1OC)C(C(=O)Nc1ccccc1N1CCN(C)CC1)C1c3ccccc3CCN1C2=O (configuration not stated),355.0*
CCOC(=O)/C=c1\s/c(=C\c2c(OCC)ccc3ccccc23)c(=O)n1CC(=O)NCC1CCCO1 (configuration not stated),184.6
O=C(NCCCn1ccnc1)C(=O)c1c[nH]c2ccccc12,-9.5
O=C(N/N=C/c1cccs1)c1cc(-c2cccc3ccccc23)n[nH]1,-2.9
Cc1ccc(-c2n[nH]c(=S)n2/N=C/c2c(C)nn(-c3ccccc3)c2C)cc1,-6.7
Cc1ccc2cc(CN(Cc3ccco3)C(=O)NCc3ccccc3)c(=O)[nH]c2c1C,160.0*
CCN(CC)c1ccc(-c2nc3cnccc3n2C)cc1,-3.1
CCOC(=O)COc1ccc(S(=O)(=O)Nc2ccc3c(c2)OCCO3)cc1,460.0*
CCn1c(Cc2ccccc2)nnc1SCC(=O)Nc1ccc(N2CCOCC2)c(Cl)c1,376.9
CNS(=O)(=O)c1ccc(Oc2ccc(S(=O)(=O)NC)cc2)cc1,-71.4
CCCCOC(=O)C1=C(C)Nc2ncnn2C1c1cccc(OC)c1OC (configuration not stated),-7.9
O=C1CCCN1c1cc(Cl)ccc1Cl,0.0
C#CCn1c(=NC(=O)c2cc(-c3cccs3)nc3ccccc23)sc2cc(S(N)(=O)=O)ccc21,0.0
CCCCNC(=O)[C@H](Cc1c[nH]c2ccccc12)NC(=O)c1ccccc1Cl,109.1
CCN(CC)C(=O)c1cnn(-c2ccccc2)c1NC(=O)c1ccccc1F,4.8
CC(C(=O)NC(=O)NC1CCCCC1)N1CCN(C(c2ccccc2)c2ccccc2)CC1 (configuration not stated),-2.7
O=S1(=O)N=C2CCCCCN2C(c2ccc(Br)cc2)N1 (configuration not stated),5.6
